Biological target: CrSMT (Chlamydomonas reinhardtii, UniProt A8IJ34)
Experiment: [methyl-3H3]SAM radiometric assay, initial velocity, Lineweaver-Burk
Assay type: biochemical
Settings: E. coli lysate; 100 μM SAM (saturating), phosphate buffer pH 7.5
How it was run: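 Recombinant 384-aa CrSMT expressed in E. coli BL21(DE3), IPTG-induced (0.4 mM, 2 h, 30 °C), French-press lysate in 20 mM phosphate, 5% glycerol, pH 7.5. Lysate (1–2 mg total protein) incubated 45 min with sterol acceptor 5–150 μM plus [methyl-3H3]SAM (0.6 μCi). Methanolic KOH saponification, hexane extraction of non-saponifiable lipids. Sterol-free background 500–1000 dpm. Lineweaver–Burk analysis.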

Km	Structure (SMILES)
24 µM	CC(C)=CCC[C@@H](C)[C@H]1CC[C@@]2(C)C3=C(CC[C@]12C)[C@@]1(C)CC[C@H](O)C(C)(C)[C@@H]1CC3 [compound 1, Lanosterol]
22 µM	CC(C)=CCC[C@@H](C)[C@H]1CC[C@H]2C3=C(CC[C@]12C)[C@@]1(C)CC[C@H](O)C[C@@H]1CC3 [compound 9, Zymosterol]
